From ChEMBL document CHEMBL1157101, “A series of alpha-heterocyclic carboxaldehyde thiosemicarbazones inhibit topoisomerase IIalpha catalytic activity” (J Med Chem, 2010)
pIC50: −log10 of the molar value. Structures can show the parent of a compound that is named as a salt. Activity calls are given as the source filed them. The rule behind the calls is not given here.

Key:
[1] = test system: SGC-7901; assay: Antiproliferative activity against human SGC7901 cells after 72 hrs by sulforhodamine B assay; type: functional, cell-based; conditions: SGC-7901, 72 h
Method in brief: (§1)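 Cells seeded and exposed in triplicate to graded compound concentrations for 72 h. Suspension cells read by MTT conversion to coloured product; adherent cells read by sulforhodamine B. IC50 (50% growth inhibition versus untreated control) derived by the Logit method.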

[2] = test system: HL-60; assay: Antiproliferative activity against human HL60 cells after 72 hrs by sulforhodamine B assay; type: functional, cell-based; conditions: HL-60, 72 h, in the assay text read “MTT assay” for “sulforhodamine B assay”; method in brief: as §1
[3] = test system: HeLa; assay: Antiproliferative activity against human HeLa cells after 72 hrs by sulforhodamine B assay; type: functional, cell-based; method in brief: as §1
[4] = test system: HT-29; assay: Antiproliferative activity against human HT-29 cells after 72 hrs by sulforhodamine B assay; type: functional, cell-based; conditions: HT-29, 72 h; method in brief: as §1
[5] = target: T1, DNA topoisomerase 2-alpha (Homo sapiens, UniProt P11388); assay: Inhibition of human topoisomerase 2 alpha-mediated decatenation of kDNA at 100 uM after 15 mins
T1 sequence (P11388 whole entry): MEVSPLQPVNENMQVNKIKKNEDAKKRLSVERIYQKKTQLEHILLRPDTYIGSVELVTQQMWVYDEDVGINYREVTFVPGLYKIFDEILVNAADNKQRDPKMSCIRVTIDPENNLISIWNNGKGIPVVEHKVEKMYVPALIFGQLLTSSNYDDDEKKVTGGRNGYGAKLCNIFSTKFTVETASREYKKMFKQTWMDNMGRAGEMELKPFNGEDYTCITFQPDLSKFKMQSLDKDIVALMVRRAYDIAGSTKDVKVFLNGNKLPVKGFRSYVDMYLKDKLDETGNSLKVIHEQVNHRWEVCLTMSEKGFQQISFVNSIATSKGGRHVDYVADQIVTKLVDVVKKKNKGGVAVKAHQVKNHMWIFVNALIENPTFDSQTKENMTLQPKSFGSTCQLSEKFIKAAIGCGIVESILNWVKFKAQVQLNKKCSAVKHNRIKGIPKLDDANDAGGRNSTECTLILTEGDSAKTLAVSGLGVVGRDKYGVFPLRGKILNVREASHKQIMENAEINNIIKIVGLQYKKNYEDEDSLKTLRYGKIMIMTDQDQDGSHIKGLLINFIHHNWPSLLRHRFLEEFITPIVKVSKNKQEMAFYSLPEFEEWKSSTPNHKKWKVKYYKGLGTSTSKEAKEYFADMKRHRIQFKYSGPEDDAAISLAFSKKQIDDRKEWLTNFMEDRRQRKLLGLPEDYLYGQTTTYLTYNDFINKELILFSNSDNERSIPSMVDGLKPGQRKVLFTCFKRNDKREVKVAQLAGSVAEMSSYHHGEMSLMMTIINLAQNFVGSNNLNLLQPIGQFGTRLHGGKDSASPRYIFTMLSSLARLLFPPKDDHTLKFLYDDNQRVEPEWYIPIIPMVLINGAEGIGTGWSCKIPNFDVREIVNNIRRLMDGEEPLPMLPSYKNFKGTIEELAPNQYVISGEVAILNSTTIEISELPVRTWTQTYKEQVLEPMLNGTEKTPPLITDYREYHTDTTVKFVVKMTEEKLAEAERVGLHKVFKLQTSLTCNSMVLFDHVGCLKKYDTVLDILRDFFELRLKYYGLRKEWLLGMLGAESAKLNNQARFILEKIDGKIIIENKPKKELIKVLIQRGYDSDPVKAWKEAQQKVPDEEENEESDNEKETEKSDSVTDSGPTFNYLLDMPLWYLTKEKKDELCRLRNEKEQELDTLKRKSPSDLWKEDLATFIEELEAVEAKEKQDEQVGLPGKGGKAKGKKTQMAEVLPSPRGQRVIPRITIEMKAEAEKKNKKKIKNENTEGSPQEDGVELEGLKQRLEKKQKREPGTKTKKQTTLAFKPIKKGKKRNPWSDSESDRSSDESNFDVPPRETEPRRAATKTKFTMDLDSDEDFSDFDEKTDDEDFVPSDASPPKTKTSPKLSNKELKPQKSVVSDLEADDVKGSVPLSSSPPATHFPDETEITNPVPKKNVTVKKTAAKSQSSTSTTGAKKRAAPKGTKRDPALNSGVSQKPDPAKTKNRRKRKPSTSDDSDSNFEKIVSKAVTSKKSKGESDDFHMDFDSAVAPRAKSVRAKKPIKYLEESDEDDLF

[6] = test system: CCRF S-180; assay: Antitumor activity against mouse S180 cells transplanted in Kunming mouse assessed as inhibition of tumor growth at 50 mg/kg/day, iv for 2 days; type: functional; conditions: CCRF S-180, 48 h
Method in brief: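 Female Kunming mice, 7 weeks old, 18-22 g, were inoculated sc in the right armpit with S-180 sarcoma. Dosing started the next day: the drug iv, vehicle controls normal saline. After treatment, mice were killed, and solid tumors were excised and weighed. Inhibitory rate (%) = (mean control tumor weight − mean treated tumor weight)/mean control tumor weight × 100.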

[7] = test system: Mus musculus; assay: Toxicity in Kunming mouse bearing mouse S180 cells assessed as change in body weight at 50 mg/kg/day, ip for 2 days (reference value: 18.1 g); type: organism-based, CCRF S-180; set-up: route intraperitoneal; conditions: in vivo, 48 h
[8] = test system: Nucleic Acid; assay: Inhibition of Fenton's reaction mediated DNA strand break in Escherichia coli pBR322 at 0.1 to 1 uM by gel electrophoresis; type: nucleic-acid assay
Method in brief: (§2)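 pBR322 (0.2 μg) incubated 30 min at room temperature in 13 mM Hepes pH 7.2 with 1 mM H2O2 and 10 μM FeSO4 plus compound. Run on 1% agarose containing 0.1 μg/mL ethidium bromide at 90 V for 60 min. Bands quantified; % supercoiled = 1.4SC/(L+OC+1.4SC)×100.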

[9] = test system: HT-29; assay: Cell cycle arrest in nocodazole pretreated human HT-29 cells assessed as accumulation at M phase at 10 uM after 24 hrs; type: functional, cell-based
Method in brief: (§3)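 HT-29 cells stained with propidium iodide; cell-cycle distribution determined by flow cytometry.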

[10] = test system: HT-29; assay: Cell cycle arrest in nocodazole pretreated human HT-29 cells assessed as accumulation at M phase at 5 uM after 24 hrs; type: functional, cell-based; method in brief: as §3
[11] = test system: Nucleic Acid; assay: Inhibition of Fenton's reaction mediated DNA strand break in Escherichia coli pBR322 at 1 to 100 uM by gel electrophoresis; type: nucleic-acid assay; method in brief: as §2
[12] = test system: Nucleic Acid; assay: Inhibition of Fenton's reaction mediated DNA strand break in Escherichia coli pBR322 by gel electrophoresis; type: nucleic-acid assay; method in brief: as §2
[13] = target: T1, DNA topoisomerase 2-alpha; assay: Inhibition of human topoisomerase 2alpha-mediated relaxation of pBR322 up to 125 uM
[14] = Antiproliferative activity against human MCF7/ADR cells after 72 hrs by sulforhodamine B assay; type: functional, cell-based; conditions: NCI/ADR-RES; method in brief: as §1
[15] = Antiproliferative activity against human K562/A02 cells after 72 hrs by sulforhodamine B assay; type: functional, cell-based; conditions: K562/A02, 72 h, in the assay text read “MTT assay” for “sulforhodamine B assay”; method in brief: as §1
[16] = test system: KB; assay: Antiproliferative activity against human KB cells after 72 hrs by sulforhodamine B assay; type: functional, cell-based; method in brief: as §1
[17] = Antiproliferative activity against human KB/VCR cells after 72 hrs by sulforhodamine B assay; type: functional, cell-based; method in brief: as §1

| SMILES | pIC50 [1] | pIC50 [2] | pIC50 [3] | pIC50 [4] | inhibition (active/not active) [5] | other results |
| --- | --- | --- | --- | --- | --- | --- |
| S=C(N/N=C/c1ccc2ccccc2n1)Nc1ccccc1Br | < 4.00 | < 4.00 | < 4.00 | < 4.00 | – | – |
| NC(=S)N/N=C/c1nc2ccccc2c2ncccc12 | 5.13 | < 4.00 | 4.66 | 4.94 | Active | – |
| S=C(N/N=C/c1ccc2ccccc2n1)Nc1ccc(Cl)cc1 | 4.06 | < 4.00 | < 4.00 | 4.01 | – | – |
| S=C(N/N=C/c1ccc2ccccc2n1)Nc1cccc(Cl)c1 | 4.21 | 4.54 | 4.28 | 4.32 | – | – |
| CN(C)C(=S)N/N=C/c1nc2ccccc2c2ncccc12 | 7.40 | 6.37 | 5.76 | 7.40 | Active | – |
| O=c1[nH]cc(F)c(=O)[nH]1 [FLUOROURACIL] | – | – | – | – | – | inhibition in vivo at 50 mg/kg/day [6]: 80.7%; Activity [7]: 27.5 g |
| CN(C)C(=S)N/N=C/c1cc2cccnc2s1 | 4.67 | < 4.00 | 4.32 | 4.87 | Active | – |
| CN(C)C(=S)N/N=C/c1ccc2cccnc2n1 | 6.20 | 6.25 | 6.01 | 6.39 | Active | – |
| FC(F)(F)c1ccccc1NC(=S)N/N=C/c1ccc2ccccc2n1 | 4.68 | 4.88 | 4.73 | 4.74 | – | – |
| NC(=S)N/N=C/c1cc2cccnc2s1 | 4.00 | < 4.00 | 5.20 | < 4.00 | – | – |
| CC(=O)N(O)CCCCCNC(=O)CCC(=O)N(O)CCCCCNC(=O)CCC(=O)N(O)CCCCCN | – | – | – | – | – | inhibition [8]: Active; Activity [9]: Active; Activity [10]: Active; inhibition [11]: Active; inhibition [12]: Dose-dependent effect; inhibition [13]: inactive |
| S=C(N/N=C/c1ccc2ccccc2n1)Nc1cccc(Br)c1 | 4.10 | 4.27 | 4.16 | 4.23 | – | – |
| FC(F)(F)c1ccc(NC(=S)N/N=C/c2ccc3ccccc3n2)cc1 | 4.14 | 4.46 | 4.23 | 4.19 | – | – |
| CN(C)C(=S)N/N=C/c1nc2ccccc2s1 | 6.08 | 5.43 | 5.68 | 6.60 | Active | – |
| COc1cccc(NC(=S)N/N=C/c2ccc3ccccc3n2)c1 | 4.10 | 4.15 | 4.13 | 4.08 | – | – |
| COc1ccc(NC(=S)N/N=C/c2ccc3ccccc3n2)cc1 | 4.05 | 4.36 | 4.14 | 4.08 | – | – |
| NC(=S)N/N=C/c1ccc2cccnc2n1 | < 4.00 | < 4.00 | < 4.00 | 4.89 | inactive | – |
| COc1ccc(C)cc1NC(=S)N/N=C/c1ccc2ccccc2n1 | < 4.00 | < 4.00 | < 4.00 | < 4.00 | – | – |
| Cc1ccccc1NC(=S)N/N=C/c1ccc2ccccc2n1 | < 4.00 | 4.14 | < 4.00 | 4.37 | inactive | – |
| NC(=S)N/N=C/c1cnc2ccccc2n1 | < 4.00 | < 4.00 | < 4.00 | < 4.00 | – | – |

| SMILES | pIC50 [1] | pIC50 [2] | pIC50 [3] | pIC50 [4] | inhibition (active/not active) [5] | other results |
| --- | --- | --- | --- | --- | --- | --- |
| S=C(N/N=C/c1ccc2ccccc2n1)Nc1ccc(Br)cc1 | 4.16 | 4.56 | 4.25 | 4.26 | – | – |
| COc1cccc2c1C(=O)c1c(O)c3c(c(O)c1C2=O)C[C@@](O)(C(=O)CO)C[C@@H]3O[C@H]1C[C@H](N)[C@H](O)[C@H](C)O1 [DOXORUBICIN HYDROCHLORIDE] | – | – | – | – | – | pIC50 [14]: 4.35; pIC50 [15]: 4.62 |
| Cc1cccc(NC(=S)N/N=C/c2ccc3ccccc3n2)c1 | < 4.00 | < 4.00 | < 4.00 | < 4.00 | – | – |
| Fc1ccccc1NC(=S)N/N=C/c1ccc2ccccc2n1 | < 4.00 | < 4.00 | < 4.00 | < 4.00 | – | – |
| N#Cc1ccc(NC(=S)N/N=C/c2ccc3ccccc3n2)cc1 | 4.63 | 5.33 | 4.70 | 4.81 | – | – |
| S=C(N/N=C/c1ccc2ccccc2n1)Nc1ccccc1 | 4.58 | 5.04 | 4.56 | 4.77 | – | – |
| NC(=S)N/N=C/c1nc2ccccc2s1 | < 4.00 | < 4.00 | 5.27 | < 4.00 | inactive | – |
| CN(C)C(=S)N/N=C/c1cnc2ccccc2n1 | 6.77 | 7.05 | 6.12 | 6.35 | Active | – |
| NC(=S)N/N=C/c1ccc2ccccc2n1 | 4.49 | < 4.00 | 6.02 | 4.00 | inactive | – |
| NC(=S)N/N=C/c1cc2ccccc2s1 | < 4.00 | < 4.00 | 5.17 | 4.00 | inactive | – |
| CC[C@]1(O)C[C@H]2CN(CCc3c([nH]c4ccccc34)[C@@](C(=O)OC)(c3cc4c(cc3OC)N(C=O)[C@H]3[C@@](O)(C(=O)OC)[C@H](OC(C)=O)[C@]5(CC)C=CCN6CC[C@]43[C@@H]65)C2)C1 [VINCRISTINE] | – | – | – | – | – | pIC50 [16]: 8.00; pIC50 [17]: 6.08 |
| Cc1ccc(NC(=O)N/N=C/c2ccc3ccccc3n2)cc1 | < 4.00 | < 4.00 | < 4.00 | < 4.00 | – | – |
| Fc1ccc(NC(=S)N/N=C/c2ccc3ccccc3n2)cc1 | 4.49 | 4.77 | 4.48 | 4.55 | – | – |
| Cc1csc2sc(/C=N/NC(N)=S)c(C)c12 | < 4.00 | < 4.00 | 5.95 | 4.24 | inactive | – |
| Fc1cccc(NC(=S)N/N=C/c2ccc3ccccc3n2)c1 | 4.10 | 4.36 | 4.15 | 4.13 | inactive | – |
| Cc1ccc(NC(=S)N/N=C/c2ccc3ccccc3n2)cc1 | 4.03 | 4.11 | 4.07 | 4.07 | – | – |
| COc1ccccc1NC(=S)N/N=C/c1ccc2ccccc2n1 | < 4.00 | 4.04 | < 4.00 | < 4.00 | – | – |
| CC(C)c1cccc(C(C)C)c1NC(=S)N/N=C/c1ccc2ccccc2n1 | 4.63 | 4.71 | 4.79 | 4.68 | – | – |
| S=C(NCc1ccccc1)N/N=C/c1ccc2ccccc2n1 | 4.27 | 4.66 | 4.20 | 4.12 | – | – |
